Results from ChEMBL document CHEMBL1139597, “Evaluation of 3-substituted arginine analogs as selective inhibitors of human nitric oxide synthase isozymes” (Bioorg Med Chem Lett, 2005).

Experiments:
[1] = target: Nitric oxide synthase, inducible (Homo sapiens, UniProt P35228); assay: Inhibitory concentration against human inducible nitric oxide synthase expressed in Sf-9 cells
How it was run: (§1)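 Recombinant human NOS isozyme produced in Sf-9 insect cells. Enzyme activity was followed as conversion of [¹⁴C]-L-Arg to [¹⁴C]-L-Cit, and IC50 was calculated from the concentration dependence of inhibition. Inhibitors were tested up to 1 mM.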

[2] = target: T1, Nitric oxide synthase 3 (Homo sapiens, UniProt P29474); assay: Inhibitory concentration against human endothelial nitric oxide synthase expressed in Sf-9 cells; how it was run: as §1
T1 sequence (P29474 whole entry): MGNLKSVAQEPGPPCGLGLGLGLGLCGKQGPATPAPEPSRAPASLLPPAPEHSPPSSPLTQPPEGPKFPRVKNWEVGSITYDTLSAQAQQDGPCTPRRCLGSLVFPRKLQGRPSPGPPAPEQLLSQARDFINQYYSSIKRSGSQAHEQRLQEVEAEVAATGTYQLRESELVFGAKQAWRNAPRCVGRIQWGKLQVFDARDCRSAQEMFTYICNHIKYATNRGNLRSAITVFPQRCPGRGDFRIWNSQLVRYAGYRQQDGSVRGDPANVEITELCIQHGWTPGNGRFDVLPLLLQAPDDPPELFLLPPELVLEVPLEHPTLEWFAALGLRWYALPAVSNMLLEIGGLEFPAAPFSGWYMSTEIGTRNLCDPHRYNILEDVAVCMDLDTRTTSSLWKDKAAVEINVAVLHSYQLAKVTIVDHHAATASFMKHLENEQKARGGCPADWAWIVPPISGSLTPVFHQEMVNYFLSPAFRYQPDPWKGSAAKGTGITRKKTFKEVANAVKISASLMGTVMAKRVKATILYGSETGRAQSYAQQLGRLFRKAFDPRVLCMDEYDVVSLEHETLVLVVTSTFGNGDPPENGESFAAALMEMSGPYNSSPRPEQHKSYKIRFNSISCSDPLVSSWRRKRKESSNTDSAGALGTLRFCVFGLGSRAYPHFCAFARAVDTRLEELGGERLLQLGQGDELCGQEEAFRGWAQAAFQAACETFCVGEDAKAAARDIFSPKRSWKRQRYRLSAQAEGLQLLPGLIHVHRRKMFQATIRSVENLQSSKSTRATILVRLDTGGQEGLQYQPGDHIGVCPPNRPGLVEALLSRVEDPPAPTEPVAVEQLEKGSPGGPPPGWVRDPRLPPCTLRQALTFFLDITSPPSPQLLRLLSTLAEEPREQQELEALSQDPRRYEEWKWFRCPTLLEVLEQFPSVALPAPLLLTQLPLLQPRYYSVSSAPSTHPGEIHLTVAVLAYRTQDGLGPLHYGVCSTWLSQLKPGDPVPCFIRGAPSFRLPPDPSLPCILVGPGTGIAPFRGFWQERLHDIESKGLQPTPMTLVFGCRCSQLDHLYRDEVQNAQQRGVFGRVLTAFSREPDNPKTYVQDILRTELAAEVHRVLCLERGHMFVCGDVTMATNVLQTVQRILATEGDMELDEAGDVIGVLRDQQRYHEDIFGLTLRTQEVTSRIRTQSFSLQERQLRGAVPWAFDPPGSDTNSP

[3] = target: Nitric oxide synthase 1 (Homo sapiens, UniProt P29475); assay: Inhibitory concentration against human neuronal nitric oxide synthase expressed in Sf-9 cells; how it was run: as §1
Nitric oxide synthase 1, sequence (P29475 whole entry): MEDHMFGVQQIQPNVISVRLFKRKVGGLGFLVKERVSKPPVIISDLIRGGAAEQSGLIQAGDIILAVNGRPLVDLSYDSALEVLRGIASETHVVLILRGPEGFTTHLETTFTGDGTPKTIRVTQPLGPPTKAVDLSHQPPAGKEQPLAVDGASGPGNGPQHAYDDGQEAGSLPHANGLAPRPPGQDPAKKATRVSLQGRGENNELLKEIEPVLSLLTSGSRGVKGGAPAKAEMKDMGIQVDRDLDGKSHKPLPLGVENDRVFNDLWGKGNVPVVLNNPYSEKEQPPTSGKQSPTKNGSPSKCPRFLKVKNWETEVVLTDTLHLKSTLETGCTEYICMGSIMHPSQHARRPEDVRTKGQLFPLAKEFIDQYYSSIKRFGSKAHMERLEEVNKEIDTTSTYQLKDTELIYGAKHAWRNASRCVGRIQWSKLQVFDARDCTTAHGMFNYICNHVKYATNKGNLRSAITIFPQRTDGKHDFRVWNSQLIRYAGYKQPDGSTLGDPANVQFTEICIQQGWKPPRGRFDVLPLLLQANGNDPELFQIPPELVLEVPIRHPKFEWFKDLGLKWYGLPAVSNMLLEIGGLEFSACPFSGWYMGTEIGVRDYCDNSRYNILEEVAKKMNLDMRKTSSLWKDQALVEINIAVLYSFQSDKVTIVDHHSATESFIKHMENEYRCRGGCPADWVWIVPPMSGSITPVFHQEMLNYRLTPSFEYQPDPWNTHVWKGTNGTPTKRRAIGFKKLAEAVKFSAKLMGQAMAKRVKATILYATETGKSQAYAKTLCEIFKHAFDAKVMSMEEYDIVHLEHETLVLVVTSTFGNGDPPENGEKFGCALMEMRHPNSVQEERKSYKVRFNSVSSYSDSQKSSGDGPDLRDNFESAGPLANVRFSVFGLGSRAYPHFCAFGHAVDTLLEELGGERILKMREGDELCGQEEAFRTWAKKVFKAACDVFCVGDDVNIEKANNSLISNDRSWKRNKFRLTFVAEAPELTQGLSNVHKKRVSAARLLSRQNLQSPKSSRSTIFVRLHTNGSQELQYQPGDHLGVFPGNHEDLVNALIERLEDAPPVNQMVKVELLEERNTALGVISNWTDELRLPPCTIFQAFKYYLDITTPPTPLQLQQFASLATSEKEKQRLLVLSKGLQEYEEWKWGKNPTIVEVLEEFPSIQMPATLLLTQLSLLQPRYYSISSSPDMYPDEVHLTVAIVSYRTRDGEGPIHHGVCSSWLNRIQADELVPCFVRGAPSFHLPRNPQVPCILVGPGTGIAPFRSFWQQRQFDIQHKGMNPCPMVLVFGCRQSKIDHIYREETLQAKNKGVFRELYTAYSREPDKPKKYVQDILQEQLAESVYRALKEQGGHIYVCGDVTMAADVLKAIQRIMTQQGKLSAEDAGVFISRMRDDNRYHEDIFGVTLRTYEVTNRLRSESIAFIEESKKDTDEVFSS

Nitric oxide synthase, inducible, sequence (P35228 whole entry): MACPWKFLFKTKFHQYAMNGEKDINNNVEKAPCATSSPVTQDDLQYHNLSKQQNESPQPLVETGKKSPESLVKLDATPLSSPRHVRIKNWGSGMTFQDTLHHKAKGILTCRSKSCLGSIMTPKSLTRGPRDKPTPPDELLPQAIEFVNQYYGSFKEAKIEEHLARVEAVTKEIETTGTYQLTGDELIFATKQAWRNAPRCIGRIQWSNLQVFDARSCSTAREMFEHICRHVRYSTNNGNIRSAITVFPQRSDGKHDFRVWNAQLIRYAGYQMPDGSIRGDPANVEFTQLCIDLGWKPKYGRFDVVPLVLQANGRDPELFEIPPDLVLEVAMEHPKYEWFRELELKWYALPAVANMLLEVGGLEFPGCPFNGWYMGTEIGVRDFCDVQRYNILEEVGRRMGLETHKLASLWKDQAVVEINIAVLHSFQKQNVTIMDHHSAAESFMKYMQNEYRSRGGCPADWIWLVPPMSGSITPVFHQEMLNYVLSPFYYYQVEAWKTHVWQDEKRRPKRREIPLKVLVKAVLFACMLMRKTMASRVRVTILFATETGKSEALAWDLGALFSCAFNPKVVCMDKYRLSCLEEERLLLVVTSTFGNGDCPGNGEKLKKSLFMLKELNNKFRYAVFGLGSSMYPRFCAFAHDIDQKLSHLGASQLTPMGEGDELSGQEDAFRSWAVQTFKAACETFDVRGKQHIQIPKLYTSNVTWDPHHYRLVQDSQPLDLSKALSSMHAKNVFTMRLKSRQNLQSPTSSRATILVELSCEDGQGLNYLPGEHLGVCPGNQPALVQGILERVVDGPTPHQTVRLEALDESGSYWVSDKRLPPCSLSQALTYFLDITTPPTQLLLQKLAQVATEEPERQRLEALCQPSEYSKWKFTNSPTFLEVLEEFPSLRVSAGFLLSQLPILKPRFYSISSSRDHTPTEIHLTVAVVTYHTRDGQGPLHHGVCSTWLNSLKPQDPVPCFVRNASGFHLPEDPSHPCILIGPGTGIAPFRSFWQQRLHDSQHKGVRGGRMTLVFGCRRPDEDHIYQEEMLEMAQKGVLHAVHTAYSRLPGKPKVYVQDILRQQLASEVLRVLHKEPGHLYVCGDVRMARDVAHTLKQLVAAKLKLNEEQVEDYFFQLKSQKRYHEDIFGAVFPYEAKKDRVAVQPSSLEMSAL

Row | IC50 [1] [µM] | IC50 [2] [µM] | IC50 [3] [µM] | SMILES
1 | 4 | 6 |  | CC(=N)NCCC[C@H](N)C(=O)O [L-NIO]
2 | 3.9 | > 1000 | 36 | CSC(=N)NCCC[C@H](N)C(=O)N[C@@H](Cc1ccccc1)C(=O)O
3 | 370 | > 1000 | 500 | CCC[C@@H](CCN=C(N)SC)[C@H](N)C(=O)O
4 | > 1000 | > 1000 | > 1000 | CC(=N)NCC[C@@H](C)[C@H](N)C(=O)O
